Among the data in ChEMBL document CHEMBL4513216, “Probing the Open Global Health Chemical Diversity Library for Multistage-Active Starting Points for Next-Generation Antimalarials” (ACS Infect Dis, 2020) are cytotoxicity values, retold here.

The series can be described thus: Toxicity liver stage against HepG2, at 10uM. It counts as cell-based. The arrangement: test concentration 10 uM, cell line HepG2-A16-CD81EGFP. The conditions noted are these: human, HepG2-A16-CD81EGFP cells; read-out: INHIBITION
The gist of the method: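 Uninfected HepG2-A16-CD81EGFP cells, 3 × 10^3 per well, 1536-well, plated on prespotted compound at 10 μM final, parasite-free screening media added to match infected plates; puromycin 10 μM positive, DMSO 0.5% negative; run in parallel with 48 h PbLuc assay at 37 °C, 5% CO2; viability by CellTiter-Glo luminescence, normalized to controls.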
Consider `CCC(CC)NC(=O)Cn1cc(-c2ccccc2)cn1`, for which the cytotoxicity at 10 µM was -0.0581%.

Consider `CCOc1ccc(CNC(=O)c2cnc(OC)nc2)cc1`, for which the cytotoxicity at 10 µM was -0.121%.

With `CN(C)C(=O)CO[C@H]1CN(Cc2ccsc2)[C@@H]2COC[C@H]12`, the cytotoxicity at 10 µM worked out at 8.44%.

Take `Cc1nccn1C1CCCN(C(=O)c2cc(Cl)c3c(c2)OCO3)C1` (stereo unspecified): the cytotoxicity at 10 µM was -2.78%.

Take `COCC(C)NC(=O)NCCc1cccc(OC)c1O` (stereo unspecified): the cytotoxicity at 10 µM came out at 7.87%.

`COc1ccccc1N1CCN(Cc2nc(C)c(C)o2)CC1`: the cytotoxicity at 10 µM was 13.4%.

As for `Cc1nc2n(n1)CC(NCc1nnc(C(C)(C)C)o1)CC2` (stereo unspecified), the cytotoxicity at 10 µM is -5.23%.

As to `CC(C)=CCN1C(=O)[C@@H]2CC[C@H]1CN(c1ncccc1F)C2`, the cytotoxicity at 10 µM amounted to 9.72%.

For `O=C(O)[C@@H]1CN(C2CCCCC2)C[C@H]1C1CC1`, the cytotoxicity at 10 µM is -140%.

As for `CCc1cc(N(C)Cc2noc(C(C)C)n2)nc(N2CCOCC2)n1`, the cytotoxicity at 10 µM came to 0.515%.

On to `CCc1nc(C)sc1CN1CC[C@](C)(O)[C@H](C)C1`, for which the cytotoxicity at 10 µM was -2.11%.

As for `Brc1ccc(CN2CCC(NCc3ncc[nH]3)CC2)cc1`, the cytotoxicity at 10 µM stood at 14.8%.

Take `Cc1ccc(N2CCN(C3CCc4ccccc4C3)CC2)nn1` (stereo unspecified): the cytotoxicity at 10 µM was -0.75%.

For the molecule `Cc1ccc(OCC(=O)N2CCCC(n3nc(C)nc3C)C2)cc1` (stereo unspecified), the cytotoxicity at 10 µM is -10.1%.

Regarding `CCN(C1CCS(=O)(=O)C1)S(=O)(=O)c1cccc2cc(C)cnc12` (stereo unspecified), the cytotoxicity at 10 µM was -11%.

With `COCCC(=O)N1CCCC1c1nccc(C)n1` (stereo unspecified), the cytotoxicity at 10 µM is -19.2%.

Regarding `CC(Cc1ccc(Cl)cc1)N(C)C(=O)NCCS(C)(=O)=O` (stereo unspecified), the cytotoxicity at 10 µM amounted to 0.606%.

In the case of `CCNC(=O)N1CCC2(CC1)CCn1c(-c3cccc(OC)c3)cnc12`, the cytotoxicity at 10 µM is 2.81%.

`COCCOc1ccc(Cl)c(C(=O)N2CCN(CCO)CC2)n1`: the cytotoxicity at 10 µM is -4.33%.

On to `CC(=O)Nc1ccc(CNc2cccc(CS(C)(=O)=O)c2)cc1`, for which the cytotoxicity at 10 µM was -6.91%.

On to `COc1c(Cl)cccc1NCc1csc(C)n1`, for which the cytotoxicity at 10 µM is -10.1%.

Take `Cc1nc(-c2ccc(CC(=O)N3CCN(C(=O)C4CC4)CC3)cc2)cs1`: the cytotoxicity at 10 µM turned out to be 9.86%.

As for `N#CCCN(C(=O)CN1CCCC1c1ccsc1)c1ccccc1F` (stereo unspecified), the cytotoxicity at 10 µM is -5.8%.

As to `O[C@@]1(Cn2cnc(Cl)c2Cl)CCCN2CCCC[C@@H]21`, the cytotoxicity at 10 µM was -1.88%.

As to `COc1ncc(C2(O)CCN(Cc3ccc(F)c(F)c3)CC2)c(OC)n1`, the cytotoxicity at 10 µM was -0.279%.

As for `O=c1c(NCc2ccco2)c(NCC(O)CN2CCOCC2)c1=O` (stereo unspecified), the cytotoxicity at 10 µM is -55.8%.

`N[C@@H]1CCN(Cc2ccccc2CS(=O)(=O)c2ccccc2)C[C@H]1O`: the cytotoxicity at 10 µM is -2.58%.

`O=C(c1cccnc1O)N(Cc1cccs1)CC1CCCO1` (stereo unspecified): the cytotoxicity at 10 µM is -11.5%.

Consider `NC(=O)CN(CC(=O)NCc1cccc(Cl)c1)C1CCCC1`, for which the cytotoxicity at 10 µM is -0.979%.

In the case of `NC(=O)c1c(-c2ccc(Cl)cc2)csc1NC(=O)CCC(=O)O`, the cytotoxicity at 10 µM turned out to be 13.8%.

On to `Cc1n[nH]c(C)c1C1COCCN1C(=O)c1ccc(Cl)o1` (stereo unspecified), for which the cytotoxicity at 10 µM is -1.01%.

As for `O=C(NCCO)Nc1cnc2cc(Cl)ccc2c1O`, the cytotoxicity at 10 µM is -30.2%.

For `O=C(CN1CCCNC1=O)Nc1ccccc1C(=O)C1CCCC1`, the cytotoxicity at 10 µM came out at 9.83%.

For `O=C(c1ccoc1)N1CCO[C@@H]2CNC[C@@H]21`, the cytotoxicity at 10 µM is -99.9%.

Take `CCc1cccc(N2CCC(NC(=O)c3ccco3)CC2)c1`: the cytotoxicity at 10 µM is -4.38%.

Regarding `CN(C)Cc1ccc(NC(=O)c2nccn3ccnc23)cc1`, the cytotoxicity at 10 µM was -2.6%.

For the molecule `CN1CCC(N2CCC(CN(Cc3ccncc3)C3CCC3)CC2)CC1`, the cytotoxicity at 10 µM was -7.19%.

As for `COC(=O)c1ccc(CNC(=O)CN2C[C@@H](NC(C)=O)[C@H](C(C)C)C2)o1`, the cytotoxicity at 10 µM is -0.921%.

`Cc1ccccc1N1CCCN(C(=O)CC2CN(C(C)C)CCO2)CC1` (stereo unspecified): the cytotoxicity at 10 µM is -3.11%.

In the case of `CC(C)c1nnc(CNC2CCCN(Cc3noc(C4CC4)n3)C2)o1` (stereo unspecified), the cytotoxicity at 10 µM is -5.62%.

As for `CCc1[nH]ncc1C(=O)N1CCCC(n2ccnc2C(C)C)C1` (stereo unspecified), the cytotoxicity at 10 µM is 2.43%.

For `O=C(Cn1cnc2ccsc2c1=O)NCCCc1nnc2ccccn12`, the cytotoxicity at 10 µM came out at 1.43%.

On to `Cc1nn(C)c(C)c1C1CCCN1Cc1nnc(C2CC2)n1C` (stereo unspecified), for which the cytotoxicity at 10 µM was determined as 1.76%.

Regarding `CN(C)C1CCN(C(=O)c2cc3c(s2)CCN3C(=O)C2CC2)CC1`, the cytotoxicity at 10 µM amounted to 9.61%.

For `CNC(=O)C1CCN(C(=O)CCn2cccn2)CC1`, the cytotoxicity at 10 µM is -3.76%.

In the case of `CS(=O)(=O)N1CCN(CC2CC2)c2ncccc2C1`, the cytotoxicity at 10 µM was -152%.

On to `Cc1nc(CNC(=O)Nc2ccc3c(ccn3CCN(C)C)c2)no1`, for which the cytotoxicity at 10 µM is -21.8%.

Consider `CCN(CC(=O)NC(C)C)C(=O)c1csc(Cc2ccccc2)n1`, for which the cytotoxicity at 10 µM was -5.43%.

Turning to `CC(=O)N1CCCC2(CN(Cc3ccccc3C(F)(F)F)CCO2)C1` (stereo unspecified), the cytotoxicity at 10 µM was 7.28%.

Consider `OCC1COCCN(Cc2cc(C3CCCCC3)no2)C1` (stereo unspecified), for which the cytotoxicity at 10 µM is 6.44%.

In the case of `c1nc(N2CCCC(Cn3cncn3)C2)c2sccc2n1` (stereo unspecified), the cytotoxicity at 10 µM came out at 6.74%.

As for `CCn1cc(CN2CCCN(C(=O)c3ccco3)CC2)cn1`, the cytotoxicity at 10 µM is -11.3%.

Consider `CN(C)CC1(O)CCN(C(=O)c2ccc(-n3cccn3)cc2Cl)C1` (stereo unspecified), for which the cytotoxicity at 10 µM is -0.662%.

For the molecule `CSCC(=O)N1CCCC(c2cc(C)[nH]n2)C1` (stereo unspecified), the cytotoxicity at 10 µM is -11.3%.

Turning to `Cn1ccnc1CN1C[C@@H](CN2CCCC2)[C@@H](CO)C1`, the cytotoxicity at 10 µM is 4.34%.

Turning to `O=C(NCC1CC1)C1CN(C(=O)c2ccncc2)CC12CCOCC2` (stereo unspecified), the cytotoxicity at 10 µM was determined as 0.381%.

In the case of `Cc1cccc2[nH]c(-c3cn(C4CCNCC4)nn3)nc12`, the cytotoxicity at 10 µM was -6.47%.

Consider `COC(=O)CN(Cc1ccccc1C)C(=O)C1CCC1`, for which the cytotoxicity at 10 µM was -3.64%.

For `Cc1c(NC(=O)NC2CN3CCC2CC3)cccc1C(=O)N1CCCC1` (stereo unspecified), the cytotoxicity at 10 µM is 10.1%.

Regarding `CN(C)[C@@H]1CN(Cc2ccc(O)cc2)C[C@H]1c1cn(C)c2ccccc12`, the cytotoxicity at 10 µM turned out to be 2.39%.

With `Cc1ccc(C(=O)N(C)S(C)(=O)=O)cc1Cl`, the cytotoxicity at 10 µM is -46.5%.

Consider `Cc1ccc(CN2CCS(=O)(=O)C(C)(C)C2)cc1C`, for which the cytotoxicity at 10 µM came to 1.05%.

As for `OC1(c2ccc(F)cc2)CCN(Cc2ccccc2N2CCCC2)CC1`, the cytotoxicity at 10 µM amounted to 20.5%.

In the case of `CN1CCCN(C(=O)c2nc3c(n2C)CCN(c2ncccn2)C3)CC1`, the cytotoxicity at 10 µM is -9.18%.

In the case of `CCn1cc(S(=O)(=O)Nc2nc3c(s2)CCCC3)cn1`, the cytotoxicity at 10 µM is 6.33%.

For `Cc1cc(N2CCC(c3n[nH]c4nccnc34)C2)ncn1` (stereo unspecified), the cytotoxicity at 10 µM is -22.7%.

Turning to `F[C@@H]1CN(CC2CC2)C[C@@H]1OCc1nc2cnccc2[nH]1`, the cytotoxicity at 10 µM was 8.42%.

`CCC1CN(CC(=O)NCCN(CC)CC)c2ccccc2S1` (stereo unspecified): the cytotoxicity at 10 µM was -1.23%.

For `CC(C(=O)NC1CCCCC1)N1CCc2[nH]nc(C(F)(F)F)c2C1` (stereo unspecified), the cytotoxicity at 10 µM was determined as 5.15%.

Consider `O=C(O)c1cc(S(=O)(=O)Nc2cnn(C3CCOCC3)c2)ccc1F`, for which the cytotoxicity at 10 µM was -10.9%.

In the case of `O=C(Cc1cnccn1)N1C[C@@H]2CC[C@H]1CN(Cc1cscn1)C2`, the cytotoxicity at 10 µM turned out to be 1.88%.

As to `CCc1nsc(N2CCCN(CC(=O)N(C)C3CC3)CC2)n1`, the cytotoxicity at 10 µM was -9.43%.

For the molecule `O=C(CN1CCOC(Cn2cccn2)C1)NCc1ccccn1` (stereo unspecified), the cytotoxicity at 10 µM was -6.73%.

For the molecule `CN(CCCc1ccccc1)Cc1nc2c(cnn2C)c(=O)[nH]1`, the cytotoxicity at 10 µM was -9.56%.

With `CC1(c2nccs2)CCN(C(=O)CC2CCOCC2)CC1`, the cytotoxicity at 10 µM was -0.29%.

In the case of `COc1cccc2c1CCCCN2C(=O)c1oc(C)nc1C`, the cytotoxicity at 10 µM is 3.3%.

Take `Cn1cnnc1C1CCCN(C(=O)c2ccccc2Cl)C1` (stereo unspecified): the cytotoxicity at 10 µM worked out at 3.59%.

Consider `O=C(NCCNc1ncccn1)N1CCCC1c1ccc(F)cc1` (stereo unspecified), for which the cytotoxicity at 10 µM was found to be 0.932%.

For the molecule `COc1cc2ccccc2cc1C(=O)N1CCCC(c2nncn2C)C1` (stereo unspecified), the cytotoxicity at 10 µM is -6.9%.

With `Cc1ccc(CN2CCN(Cc3ccncc3)[C@@H]3CS(=O)(=O)C[C@@H]32)cc1`, the cytotoxicity at 10 µM is 6.86%.

For `COc1cccc(-n2c(C)cc(C(=O)O)c2C)c1`, the cytotoxicity at 10 µM was -8.65%.

With `CCC(C)NC(=O)c1ccn(COc2ccccc2Cl)n1` (stereo unspecified), the cytotoxicity at 10 µM worked out at 5.75%.

`CN(C)S(=O)(=O)CCCN1CCCC1c1noc(C2CC2)n1` (stereo unspecified): the cytotoxicity at 10 µM is -10.3%.

`O=c1c2cnc(N3CCOCC3)nc2ccn1-c1ccccc1`: the cytotoxicity at 10 µM is -3.12%.

Regarding `O=C(c1ccccn1)N1C[C@H]2CC[C@@H](C1)N(C(=O)CCC(F)(F)F)C2`, the cytotoxicity at 10 µM worked out at 4.37%.

Regarding `COCCn1/c(=N/C(=O)C(C)C)sc2cc(Cl)ccc21`, the cytotoxicity at 10 µM is -5.26%.

As for `Cn1cnc2cc(C(=O)N3CCN(CCO)[C@@H]4CS(=O)(=O)C[C@@H]43)ccc21`, the cytotoxicity at 10 µM stood at 2.74%.

Turning to `O=C1NC(c2ccccc2)=N[C@@]12CC[C@@H]1CN(Cc3ccccc3)C[C@@H]12`, the cytotoxicity at 10 µM was -5.23%.

Take `FC(F)(F)Oc1cccc(CNCc2ccc(-n3cncn3)nc2)c1`: the cytotoxicity at 10 µM was found to be 20.3%.

As for `O=C(Cc1ccccc1)NCCNCc1cccc(O)c1`, the cytotoxicity at 10 µM is -0.206%.

`O=C1CC2(CCN(C(=O)c3ccccn3)CC2)Oc2c(Br)cc(Br)cc21`: the cytotoxicity at 10 µM turned out to be 11.5%.

As to `CCC1c2cccn2CCN1C(=O)c1ccc2nonc2c1` (stereo unspecified), the cytotoxicity at 10 µM was -13.2%.

With `Cc1ccc(C(=O)NS(=O)(=O)c2cc(Cl)ccc2Cl)c(=O)[nH]1`, the cytotoxicity at 10 µM is -5.72%.

Turning to `O=C(Nc1cccnc1)[C@H]1C[C@H]2CN(Cc3ccc(F)cc3)C[C@@H]1O2`, the cytotoxicity at 10 µM is -82.9%.

As to `Cc1ccccc1C(=O)NC(C)CN1CCOC1=O` (stereo unspecified), the cytotoxicity at 10 µM worked out at 4.33%.

As to `CN(CCN1CCOCC1)C(=O)CCc1cccc(Cl)c1`, the cytotoxicity at 10 µM was -6.57%.
